Reference: ChEMBL document CHEMBL3352530, “Nitrogen-containing dihydro-β-agarofuran derivatives from Tripterygium wilfordii” (J Nat Prod, 2014)

How the values were obtained:
PBMC [1] = experiment: Immunosuppressive activity in anti-CD3/anti-CD28-induced human PBMC after 96 hrs by flow cytometry; type: functional, cell-based
Outline: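 Healthy-donor PBMCs isolated by Lymphoprep density-gradient centrifugation, held in complete medium at 10⁶ cells/mL. Stimulated with plate-bound anti-CD3 (2 μg/mL) plus soluble anti-CD28 (1 μg/mL) monoclonal antibodies. Incubated 96 h with varying compound concentrations in DMSO (less than 0.025%) or vehicle alone. Proliferation measured by flow cytometry.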

PBMC [2] = experiment: Cytotoxicity against human PBMC after 96 hrs by flow cytometry; type: cell-based
Outline: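 PBMCs isolated from healthy donors by Lymphoprep density-gradient centrifugation and resuspended in complete medium. Cells at 10⁶ cells/mL incubated without stimulation for 96 h with different concentrations of compound or vehicle alone. Cell survival read by flow cytometry.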

SMILES	IC50 (PBMC [1])	IC50 (PBMC [2])
CC(=O)OC[C@]12[C@H](OC(C)=O)[C@H](OC(C)=O)[C@@H]3[C@@H](O)[C@@]14O[C@@]3(C)COC(=O)c1cccnc1[C@@H](C)[C@H](C)C(=O)O[C@@H]([C@H](OC(=O)c1ccccc1)[C@@H]2OC(C)=O)[C@]4(C)O	32.9 µM	56.3 µM
CC(=O)O[C@@H]1[C@@H]2[C@@H](OC(C)=O)[C@@]34O[C@@]2(C)COC(=O)c2cccnc2CC[C@](C)(OC(=O)c2ccoc2)C(=O)O[C@@H]([C@H](O)[C@H](O)[C@@]3(CO)[C@@H]1O)[C@]4(C)O	8.67 µM	> 100 µM
CC(=O)OC[C@]12[C@H](OC(C)=O)[C@H](OC(C)=O)[C@@H]3[C@@H](OC(C)=O)[C@@]14O[C@@]3(C)COC(=O)c1cccnc1CC[C@](C)(OC(=O)c1ccoc1)C(=O)O[C@@H]([C@H](OC(=O)c1ccoc1)[C@@H]2OC(C)=O)[C@]4(C)O	4.95 µM	26.4 µM
CC1(C)O[C@]23[C@H](OC(=O)c4cccnc4)[C@H]1C[C@@H](OC(=O)/C=C\c1ccccc1)[C@]2(CO)[C@@H](OC(=O)c1ccccc1)CC[C@]3(C)O	24.7 µM	57.6 µM
CC(=O)OC[C@]12[C@H](OC(C)=O)[C@H](OC(C)=O)[C@@H]3[C@@H](OC(C)=O)[C@@]14O[C@@]3(C)COC(=O)c1cccnc1CCC(C)(O)C(=O)O[C@@H]([C@H](OC(C)=O)[C@@H]2OC(C)=O)[C@]4(C)O (some centres not stated) [ALATUSININE]	45.9 µM	75.7 µM
COc1c(C)c2c(c(O)c1C/C=C(\C)CCC(=O)O)C(=O)OC2 [MYCOPHENOLIC ACID]	0.18 µM	> 100 µM
